Structures are written as SMILES. A value given as a limit tells only on which side of the number the result lay.

Assay type in all cases: functional
In test [1] the target is T1, Histidine-rich protein PFHRP-II (Plasmodium falciparum) (UniProt P05227).
T1 sequence (whole entry): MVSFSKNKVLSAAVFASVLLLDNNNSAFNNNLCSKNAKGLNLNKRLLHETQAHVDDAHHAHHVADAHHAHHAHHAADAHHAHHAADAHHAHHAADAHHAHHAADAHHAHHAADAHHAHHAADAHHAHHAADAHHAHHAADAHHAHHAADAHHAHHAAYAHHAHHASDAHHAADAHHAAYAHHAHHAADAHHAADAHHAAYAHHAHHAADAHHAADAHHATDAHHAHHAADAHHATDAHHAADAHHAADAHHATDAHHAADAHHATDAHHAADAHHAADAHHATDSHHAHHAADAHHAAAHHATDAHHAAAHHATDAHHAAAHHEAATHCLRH
The experiment in a line: Inhibition of beta-hematin formation using synthetic hemin chloride. Also noted: concentration or dose not given beside the values. Conditions: concentration not given here. The method in brief: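 Hemin chloride (4 mM in DMSO) was mixed in triplicate with compound in DMSO (50–5 mM as added); water or DMSO served as controls. Acetate buffer (0.2 M, pH 4.4) was added, then incubated at 37 °C for 48 h and centrifuged. The pellet was washed with DMSO, dissolved in 0.2 N NaOH and diluted 1:2 in 0.1 N NaOH. A405 was read and expressed as % inhibition of β-hematin formation.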

In test [2] the test system is Plasmodium berghei. The experiment in a line: Antiparasitic activity against Plasmodium berghei ANKA infected BALB/c mice (Mus musculus) after 18 hrs as reduced hemoglobin proteolysis. The method in brief: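 Parasite extract: blood from P. berghei ANKA-infected mice (30–70% parasitemia); erythrocytes washed and lysed, then freed parasites freeze–thawed three times. Native mouse hemoglobin was incubated with extract, GSH and 0.2 M acetate buffer pH 5.4, with compound in DMSO, at 37 °C for 18 h. Leupeptin, pepstatin and chloroquine were references. Digestion was judged visually from the 14.4 kDa globin band on SDS–PAGE.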

The subject of test [3] is Plasmodium berghei. The experiment in a line: Antiparasitic activity as reduced parasitaemia against chloroquine-sensitive Plasmodium berghei ANKA infected NIH mice (Mus musculus) at 20 mg/kg intraperitoneal dose at day 4. Also noted: scale not given: the % may be the effect or the level left. A digest of the protocol: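 Four-day suppressive test in NIH mice (18–22 g) infected ip with 1 × 10⁷ P. berghei. Dosing began 2 h post-infection: 20 mg/kg ip once daily for 4 days, from a 0.1 M DMSO stock diluted in 2% saline–Tween 20. Chloroquine at 25 mg/kg was the positive control. Day-4 parasitemia was read from Giemsa smears as a percentage versus saline-treated controls.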

Test [4] concerns Plasmodium berghei. The experiment in a line: Antiparasitic activity as survival days against chloroquine-sensitive Plasmodium berghei ANKA infected NIH mice (Mus musculus) at 20 mg/kg intraperitoneal dose. A digest of the protocol: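 NIH mice (18–22 g) infected ip with 1 × 10⁷ P. berghei parasites; dosing started 2 h post-infection. Compound dissolved in DMSO (0.1 M stock), diluted in 2% Saline–Tween 20, given ip at 20 mg/kg once daily for 4 days. Chloroquine 25 mg/kg as positive control; saline-treated mice as untreated controls. Survival time after infection recorded versus control mice.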

What is called inhibition is the drop in the measured response relative to a control, in per cent. For `CCOC(=O)c1sc2c(c1N)S(=O)(=O)c1cc(Cl)ccc1N2c1ccccc1`, the inhibition in test [1] is less than 5%. The “inhibition (INH)” value in test [2] worked out at 0%.
Turning to `CCOC(=O)c1sc2c(c1N)S(=O)(=O)c1ccc(Cl)cc1N2c1ccc(Cl)cc1`, the inhibition in test [1] was less than 5%. Also, in test [2], the “inhibition (INH)” value was found to be 0%.
In turn, `CCOC(=O)c1sc2c(c1N)S(=O)(=O)c1ccc(Cl)cc1N2c1cccc(Cl)c1` gave an inhibition in test [1] of less than 5%. Besides, the “inhibition (INH)” value in test [2] was 0%.
In test [3], `CCOC(=O)c1sc2c(c1N)S(=O)(=O)c1ccc(Cl)cc1N2c1ccccc1C` came in with an Activity of 8.7%. The same compound showed an inhibition in test [1] of less than 5%. Moreover, the “inhibition (INH)” value in test [2] was 74.36%. Besides, the Survival in test [4] was found to be 15.5 days.
Compound `CCN(CC)CCCC(C)Nc1ccnc2cc(Cl)ccc12` (stereo not drawn) [CHLOROQUINE] registered an Activity in test [3] of 1.31%. Besides, the “inhibition (INH)” value in test [2] worked out at 24.12%. In test [4], this compound registered a Survival of 30 days.
`CCOC(=O)c1sc2c(c1N)S(=O)(=O)c1ccc(Cl)cc1N2c1cc(C)ccc1C`: in test [3], the Activity turned out to be 9.4%. In test [1], this compound displayed an inhibition of less than 5%. For the same compound, in test [2], the “inhibition (INH)” value was 76.81%. This compound yielded a Survival in test [4] of 11.42 days.
Turning to `CCOC(=O)c1sc2c(c1N)S(=O)(=O)c1cc(Cl)ccc1N2c1cccc(Cl)c1`, in test [1], the inhibition was less than 5%. Also, in test [2], the “inhibition (INH)” value is listed as 0%.
`CCOC(=O)c1sc2c(c1N)S(=O)(=O)c1cc(Cl)ccc1N2c1cccc(OC)c1` returned an inhibition in test [1] of less than 5%. Further, the “inhibition (INH)” value in test [2] is on record as 0%.
`CCOC(=O)c1sc2c(c1N)S(=O)(=O)c1cc(Cl)ccc1N2c1ccc(OC)cc1` yielded an inhibition in test [1] of less than 5%. Besides, the “inhibition (INH)” value in test [2] amounted to 0%.
For the compound `CC(C)CC(=O)N[C@H](C(=O)N[C@H](C(=O)N[C@@H](CC(C)C)[C@@H](O)CC(=O)N[C@@H](C)C(=O)N[C@@H](CC(C)C)[C@@H](O)CC(=O)O)C(C)C)C(C)C` [PEPSTATIN], in test [2], the “inhibition (INH)” value was 92.94%.
Compound `CCOC(=O)c1sc2c(c1N)S(=O)(=O)c1cc(Cl)ccc1N2c1ccc(Cl)c(Cl)c1` returned an inhibition in test [1] of less than 5%. In addition, the “inhibition (INH)” value in test [2] was 0%.
In the case of `CCOC(=O)c1sc2c(c1N)S(=O)(=O)c1ccc(Cl)cc1N2c1ccccc1`, the Activity in test [3] was 9.75%. This compound registered an inhibition in test [1] of less than 5%. For the same compound, the “inhibition (INH)” value in test [2] is on record as 78.17%. Also, the Survival in test [4] was 13 days.
`CCOC(=O)c1sc2c(c1N)S(=O)(=O)c1cc(Cl)ccc1N2c1cc(C)ccc1C`: in test [1], the inhibition was less than 5%. Also, the “inhibition (INH)” value in test [2] came out at 0%.
Compound `CCOC(=O)c1sc2c(c1N)S(=O)(=O)c1ccc(Cl)cc1N2c1ccc(Cl)c(Cl)c1` displayed an inhibition in test [1] of less than 5%. The “inhibition (INH)” value in test [2] is on record as less than 5%.
`CCOC(=O)c1sc2c(c1N)S(=O)(=O)c1cc(Cl)ccc1N2c1ccc(C)cc1` showed an inhibition in test [1] of less than 5%. The “inhibition (INH)” value in test [2] was found to be 0%.
In turn, `CCOC(=O)c1sc2c(c1N)S(=O)(=O)c1ccc(Cl)cc1N2c1cccc(OC)c1` registered an Activity in test [3] of 11.6%. The compound also came in with an inhibition in test [1] of less than 5%. Moreover, the “inhibition (INH)” value in test [2] worked out at 55.96%. Besides, in test [4], the Survival worked out at 12.16 days.
For the compound `CC(=O)N[C@@H](CC(C)C)C(=O)N[C@@H](CC(C)C)C(=O)N[C@H](C=O)CCCNC(=N)N` [LEUPEPTIN], in test [2], the “inhibition (INH)” value is on record as 89.06%.
For the compound `CCOC(=O)c1sc2c(c1N)S(=O)(=O)c1cc(Cl)ccc1N2c1ccc(Cl)cc1`, the inhibition in test [1] was less than 5%. For the same compound, the “inhibition (INH)” value in test [2] was determined as 0%.
On to `CCOC(=O)c1sc2c(c1N)S(=O)(=O)c1cc(Cl)ccc1N2c1ccccc1C`, for which the inhibition in test [1] was less than 5%. For the same compound, the “inhibition (INH)” value in test [2] is recorded as 0%.
In test [3], `CCOC(=O)c1sc2c(c1N)S(=O)(=O)c1ccc(Cl)cc1N2c1ccc(OC)cc1` showed an Activity of 11.21%. Besides, the inhibition in test [1] is less than 5%. Also, in test [2], the “inhibition (INH)” value is given as 37.01%. This compound returned a Survival in test [4] of 11.6 days.
In test [3], `CCOC(=O)c1sc2c(c1N)S(=O)(=O)c1ccc(Cl)cc1N2c1ccc(C)cc1` yielded an Activity of 15.7%. Further, the inhibition in test [1] was less than 5%. The “inhibition (INH)” value in test [2] was 64.98%. In test [4], the Survival worked out at 10.8 days.

These data come from ChEMBL document CHEMBL1157166, “Synthesis, antimalarial activity, structure-activity relationship analysis of thieno-[3,2-b]benzothiazine S,S-dioxide analogs” (2008).
